Tested on: MS2 coat protein
Assay: apparent Kd, MS2 coat protein; higher = weaker binding; RNA-MaP array
In short: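 Apparent Kd values come from the median of binding-curve fits to single clusters. To obtain them, designed RNAs transcribed on an Illumina sequencing chip from sequenced DNA templates were incubated at room temperature with fluorescently labeled MS2 coat protein at 1.5 nM to 3 μM, with or without input ligand, for 0.8–1.5 h at the lowest and 10–20 min at the highest concentrations. Designs measured on fewer than 10 clusters were excluded.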

[1] = designed as: OFF switch for tryptophan, no ligand
[2] = ligand present: tryptophan, designed as: OFF switch for tryptophan
[3] = designed as: OFF switch for flavin mononucleotide, no ligand
[4] = ligand present: flavin mononucleotide, designed as: OFF switch for flavin mononucleotide
[5] = designed as: ON switch for tryptophan, no ligand
[6] = ligand present: tryptophan, designed as: ON switch for tryptophan
[7] = designed as: ON switch for flavin mononucleotide, no ligand
[8] = ligand present: flavin mononucleotide, designed as: ON switch for flavin mononucleotide

Row | Sequence | apparent Kd [3] [nM] | apparent Kd [4] [nM] | also measured
1 | CAUCGUCGGUCGGCCGCCACUACUGGACAUGAGGAUCACCCAUGUGGCCCGCUGUAUUAACCGCGUAGGACCGGGACGGGAGGUA | – | – | apparent Kd [1]: 30 nM; apparent Kd [2]: 32.9 nM
2 | AGCACAAUAGGAUAUACAUGAGGAUCACCCAUGUAGAAAUUUGGUACCCGGGUGUCUUGUAGAAGGAUAGAAGA | 16.4 | 15.1 | –
3 | CGGGACAUGAGGAUCACCCAUGUACGAUCCCGAGGACCGGUACGGCCGCCACUCGCUAGCGUUGAGUCGCGACUUUCAUAACUAA | – | – | apparent Kd [5]: 74.4 nM; apparent Kd [6]: 43.3 nM
4 | UACGUGGAUGCGGCCGCCACUGCUCUGAGCGAGUUGCUCUAUGGACAUGAGGAUCACCCAUGUCACAGGACCGGGCACGCUUUAA | – | – | apparent Kd [5]: 10.4 nM; apparent Kd [6]: 9.67 nM
5 | CAUUCGAAGGUGAGGAUAUAGCUACAGUUAAAUGUCUAGAAGGCACAUGAGGAUCACCCAUGUAGGGUCUCUCA | 238 | 630 | –
6 | AAUGAGGCCUCUCAACAUGAGGAUCACCCAUGUAACGGAACAAAGGAUAUGGUCCAACUACUAACCCAGAAGGUUGUGACAGAA | – | – | apparent Kd [7]: 49.1 nM; apparent Kd [8]: 40.6 nM
7 | GAUUACGGUCUAGGAUAUUGAUUGGCACAUGAGGAUCACCCAUGUCUGUGAGAUCAGCAUACAAGCAAGAAGGAGAUGCGGUCU | 10.6 | 10.9 | –
8 | CCCAACAUGAGGAUCACCCAUGUUCCGGGUCGAGGACCGGUACGGCCGCCACUCGGUAUGAUGGGUGUGCAGCGUAUCUGCACCA | – | – | apparent Kd [5]: 38.5 nM; apparent Kd [6]: 17.2 nM
9 | UUUAUUCUCUAUACAUGAGGAUCACCCAUGUCAAUGAUGUGCAGAAGGUGGUUCGGCUGUGACUCCAAGGAUAUGCAGAGAAUU | – | – | apparent Kd [7]: 513 nM; apparent Kd [8]: 115 nM
10 | AGUGCAAAUGUAGGAUAUGGACAUGAGGAUCACCCAUGUCAUUAAUAUUAUCGGUCCAAUUUUCUCCAGAAGGACAAAGGCUUG | 11.6 | 10.1 | –
11 | AAUGGGCGAGUAGAGCAUAAUUUCCACUCCCGAGGACCGGUACGGCCGCCACUCGUUCGCUCACAUGAGGAUCACCCAUGUGGUC | – | – | apparent Kd [1]: 32.3 nM; apparent Kd [2]: 57.2 nM
12 | GGGCGUGGAGUAGGAUAUCCUGUAUACAUGAGGAUCACCCAUGUACAUAUCUAGUAUUACCGUUUGGAGAAGGACUGUUGGGCU | – | – | apparent Kd [7]: 11.5 nM; apparent Kd [8]: 9.71 nM
13 | ACCUCGUAAGGAUAUAGAUGCCCGUACACAACAACAGAACUCUAGAAGGUACAUGAGGAUCACCCAUGUUGAUG | 21.5 | 20.9 | –
14 | GGUCCCGUAGGAUAUUGCUCAUUGUACAUGAGGAUCACCCAUGUGACUACACUGCACUGGCAAGAAGGACGUUGAU | 83.2 | 50.2 | –
15 | UGCCUAAAGUCGGCCGCCACUGAUGGUAUCCUCUCCUCGAGGUCACACAUGAGGAUCACCCAUGUCAGGACCGGGACUAGUGAGA | – | – | apparent Kd [1]: 7.89 nM; apparent Kd [2]: 10.4 nM
16 | CCUAGACAAGAGAAGGUUGAGAAGAAACUUUGCAAAGGAUAUCUAAACAUGAGGAUCACCCAUGUCGAUAUAUGGGUAGGCGAA | 102 | 91.4 | –
17 | CCAACCUGUCGAGCACCAUAACAUGAGGAUCACCCAUGUAUCAGAAGGUGUGUGAGUAAGGAAGACAAGGAUAUGACUCGACGC | – | – | apparent Kd [7]: 16.9 nM; apparent Kd [8]: 12.7 nM
18 | GCAGGCGAAGGAUAUACAUGAGGAUCACCCAUGUGUCAAACAAUAAUACCACUCAACUGUAGAAGGUCGGGCGA | 13.9 | 11.4 | –
19 | UAUUUAUCUAUUGUGACAAACAUGAGGAUCACCCAUGUAUACAGAAGGCAUUACCGAAUCUCGGAUGAGGAUAUGUUAUGGAGU | 14 | 33.9 | –
20 | UCGAUCAUGUAGAAGGCAUCAGAAACUGGGUGAUGAGGAUAUACGUUAAGACAUGAGGAUCACCCAUGUAAGCAUUGCAAACAC | – | – | apparent Kd [7]: 116 nM; apparent Kd [8]: 86.2 nM
21 | CGUAUAGCAGGAUAUACAUGAGGAUCACCCAUGUUUUUCGUUGUGUGGUGCCAAGCGUGUAGAAGGGCUUCCUC | 52.4 | 56.8 | –
22 | UUGCUCCAUCAGAAGGUCUACGCACAUGAGGAUCACCCAUGUUCUGGAAUCAUCUUGUGUGCCAAGAAGGAUAUGACUUCAAGU | 545 | 363 | –
23 | UAUUGAAUCCUCCCGACAUGAGGAUCACCCAUGUUACCUGCGCAGGAUAUCGUAUGUAUACCCGGCGAGAAGGGCGCUAGCGAG | 213 | 160 | –

— the EternaBench riboswitch data
